Yeast life ext – extends the lifespan of yeast. AID 775. actives 0.68% (n = 130,000). inhibition of the nicotinamide effect, % at 10 µM. S. cerevisiae growth with nicotinamide, OD615; deaD strain in restrictive glucose medium;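 active means inhibition above a set limit, placed 3 SD over the median of all compounds, cut at about 26% in these data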
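Material: Modified budding yeast, DeaD strain | Medium: Restrictive glucose medium | Probe or stimulus: 1.5 mM nicotinamide | Dosing: Single dose 10 µM compound, 0.25% DMSO | Times: 48 h at 30 °C | Technique: OD615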
BB579 growth dn – chemicals that inhibit yeast BB579 growth in restrictive medium (lifespan-shortening candidates); inhibition, % at 10 µM; AID 804; S. cerevisiae BB579 growth, OD615, 48 h; actives 0.51% (n = 140,000);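 active means inhibition above a set limit, 3 SD over the mean compound inhibition, cut at about 44% in these data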
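System: DeaD yeast strain BB579; buffer or medium: CSMM-D dextrose restrictive medium; technique: OD at 615 nm; schedule: 4 h cell preincubation, 48 h compound exposure, 30 °C humidified; doses: single 10 µM dose; controls: amphotericin B 10 µg/mL, positive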
RAM network inh – yeast RAM network inhibition; S. cerevisiae dse1pr::URA3 reporter, 5-FOA growth OD615, 2 d; analog-sensitive cbk1-as2 kinase mutant strain; inhibition, % at 50 µM; actives 1.8% (n = 190,000); AID 868;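 active means inhibition above a set limit, 3 SD over mean compound inhibition, cut at about 8.4% in these data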;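 further: inhibition rescues growth on 5-FOA so higher OD means more RAM inhibition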
WT yeast gro inh – growth inhibition of WT yeast, mitochondrial fusion screen; actives 2.1% (n = 190,000); mitochondrial fusion phenotypic screen, WT strain; inhibition, % at 10 µM; in the data active means inhibition above about 58%; tested in S. cerevisiae
KCC2 mod – modulators of human KCC2 chloride dependent transport. Q9H2X9. KCC2 cells, thallium flux FluoZin-2 fluorescence. B-score of Tl+ flux slope (higher = more flux/activation; lower = inhibition) at 10 µM. actives 2.2% (n = 190,000);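 active means thallium flux slope and its plate-corrected score both differing from the plate sample mean at a set confidence after two filtering rounds, in either direction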;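 further: slope of fluorescence scaled to starting intensity during 10 to 20 s after thallium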
Target sequence (Q9H2X9 whole entry, looked up): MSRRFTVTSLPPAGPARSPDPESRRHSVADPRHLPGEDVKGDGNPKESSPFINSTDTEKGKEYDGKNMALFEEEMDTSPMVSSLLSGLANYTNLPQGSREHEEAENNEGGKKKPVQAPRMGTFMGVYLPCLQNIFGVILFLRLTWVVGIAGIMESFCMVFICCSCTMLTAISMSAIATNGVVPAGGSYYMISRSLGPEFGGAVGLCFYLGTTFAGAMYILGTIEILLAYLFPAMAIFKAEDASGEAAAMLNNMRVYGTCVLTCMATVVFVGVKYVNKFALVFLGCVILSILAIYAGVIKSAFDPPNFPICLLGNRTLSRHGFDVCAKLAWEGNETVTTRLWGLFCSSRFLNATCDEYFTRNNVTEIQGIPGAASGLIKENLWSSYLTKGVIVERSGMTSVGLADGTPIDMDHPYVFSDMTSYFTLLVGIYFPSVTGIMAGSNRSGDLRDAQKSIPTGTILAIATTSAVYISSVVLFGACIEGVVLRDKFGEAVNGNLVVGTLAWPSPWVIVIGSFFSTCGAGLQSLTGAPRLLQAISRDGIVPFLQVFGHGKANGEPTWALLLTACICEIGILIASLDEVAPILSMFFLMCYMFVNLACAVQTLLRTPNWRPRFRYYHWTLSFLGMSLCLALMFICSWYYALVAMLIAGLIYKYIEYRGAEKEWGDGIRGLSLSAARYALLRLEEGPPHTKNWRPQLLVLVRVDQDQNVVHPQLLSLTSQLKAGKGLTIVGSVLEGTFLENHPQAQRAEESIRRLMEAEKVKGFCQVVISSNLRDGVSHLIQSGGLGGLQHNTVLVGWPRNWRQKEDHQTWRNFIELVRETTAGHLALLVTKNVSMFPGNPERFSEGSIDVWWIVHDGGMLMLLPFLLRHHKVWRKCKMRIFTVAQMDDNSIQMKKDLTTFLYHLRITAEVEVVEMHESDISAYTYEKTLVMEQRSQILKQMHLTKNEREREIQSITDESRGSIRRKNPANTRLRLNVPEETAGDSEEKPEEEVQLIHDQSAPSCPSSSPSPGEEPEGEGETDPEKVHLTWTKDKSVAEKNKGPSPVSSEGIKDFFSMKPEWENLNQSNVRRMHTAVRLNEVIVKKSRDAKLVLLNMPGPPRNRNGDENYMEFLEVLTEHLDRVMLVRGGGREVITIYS
Large screens that a line does not name were inactive. In the library only some 5.5% were active in any assay of this set; here they are far more common.

COc1ccccc1-n1c(SCC(=O)c2ccc(O)cc2O)nc2cc([N+](=O)[O-])ccc21	WT yeast gro inh 77
COc1ccc(OC)c(-c2cc(C(=O)Nc3c(C)nn(Cc4ccccc4)c3C)no2)c1	WT yeast gro inh 60 (no result: KCC2 mod)
CC(=O)Oc1cccc(/C=C2\Sc3ccccc3C2=O)c1	none (no result: Yeast life ext, BB579 growth dn, RAM network inh, WT yeast gro inh)
CCOC(=O)c1c(C)n(O)c2ccc(Cl)cc2c1=O	none
O=c1cc(N2CCCCC2)c(-c2ccccc2)nn1Cc1ccc(Cl)cc1Cl	WT yeast gro inh 73
CNC(=S)Nc1cccc(Cl)c1C	none (no result: Yeast life ext, BB579 growth dn)
C=CCSc1nnc(NC(=O)c2cn(CC)c3nc(C)ccc3c2=O)s1	none (no result: Yeast life ext, BB579 growth dn)
O=c1[nH]c2ccccc2nc1C(Cl)c1ccccc1 (configuration not stated)	Yeast life ext 37
CCn1nnnc1SCC(=O)Nc1cccc(NC(C)=O)c1	none
Cc1cc(C)c2sc(N(CCCN(C)C)C(=O)COc3ccc(Cl)cc3)nc2c1	WT yeast gro inh 89 (no result: Yeast life ext, BB579 growth dn)
O=C(Nc1nc(COc2ccccc2)cs1)C12CC3CC(CC(C3)C1)C2	RAM network inh 9.4, WT yeast gro inh 59
CNc1oc(Cc2ccccc2)nc1S(=O)(=O)c1ccccc1	none
CCO[C@@H]1OC(C(=O)N2CCOCC2)=C[C@H](c2ccccc2)[C@H]1CCCO	none (no result: Yeast life ext, BB579 growth dn)
c1cncc(Nc2nc(-c3cccs3)cs2)c1	none
COc1cccc(Nc2nc(-c3cccs3)nc3ccccc23)c1	WT yeast gro inh 66
Oc1ccc(/C=N/N=C(c2ccccc2)c2ccccc2)c(O)c1O	BB579 growth dn 90
Cc1ccc(-c2[nH]nc(N)c2N=Nc2ccccc2C)cc1	BB579 growth dn 52
CC(C)c1nnc(NC(=O)CCC(=O)Nc2ccc3cn[nH]c3c2)s1	none (no result: Yeast life ext, BB579 growth dn, RAM network inh, WT yeast gro inh)
CCSc1nnc(NC(=O)CSc2nc(C)cc(C)n2)s1	Yeast life ext 36
Cc1cc(SCC(=O)c2cc3ccccc3o2)nc2ccccc12	RAM network inh 11
CCOc1ccc(S(=O)(=O)N2CCN(c3ccccc3F)CC2)c2cccnc12	none
Cc1cccc(NC(=S)NC(=O)c2ccco2)n1	KCC2 mod 28
Cc1noc(C)c1COC(=O)CCN1c2ccccc2Sc2ccccc21	RAM network inh 10.4
Cc1ccc2cc(CCNC(=O)c3ccc(C)c([N+](=O)[O-])c3)c(=O)[nH]c2c1	none
O=C(NC(=S)Nc1cccc2cccnc12)c1ccccc1	none (no result: KCC2 mod)
CO/N=C/NC(=O)c1c(OC)ccnc1Oc1cccc(C(F)(F)F)c1	none (no result: KCC2 mod)
CCc1ccc(OCc2n[nH]c(=S)n2C(C)CCCC(C)C)cc1 (configuration not stated)	WT yeast gro inh 60 (no result: Yeast life ext, BB579 growth dn)
Cc1ccccc1-c1ncc(CN2CCC(CO)(CCCc3ccccc3)CC2)cn1	WT yeast gro inh 87 (no result: Yeast life ext, BB579 growth dn)
Cn1cnnc1SCC(=O)NCc1ccccc1	none (no result: Yeast life ext, BB579 growth dn)
CC(C)(C)c1cc(OC(=O)c2ccccc2F)ccc1O	WT yeast gro inh 72 (no result: Yeast life ext, BB579 growth dn, KCC2 mod)
O=C(CCSc1ccccc1)OCn1nnc2ccccc2c1=O	none (no result: Yeast life ext, BB579 growth dn)
COc1ccc(NC(=O)CCC(=O)c2cccs2)cc1S(=O)(=O)Nc1ccccc1Cl	RAM network inh 10.0
Cc1ccc(NC(=O)c2ccc(Cn3cc([N+](=O)[O-])cn3)cc2)c(C)c1	none
CC1C(c2ccccc2)N(C)C(c2ccccc2)CC1(O)c1ccc(F)cc1 (configuration not stated)	WT yeast gro inh 69 (no result: Yeast life ext, BB579 growth dn)
CN(C)S(=O)(=O)c1cccc(NC(=O)COC(=O)c2cn(-c3ccccc3)nc2-c2ccccc2)c1	RAM network inh 9.1
Cc1oncc1-c1csc(-c2ccccc2Cl)n1	RAM network inh 9.5 (no result: Yeast life ext, BB579 growth dn)
CC12CCC(O)CC1=CCC1C2CCC2(C)C1CCC21CCC(=O)O1 (configuration not stated)	WT yeast gro inh 75
Cc1cc(N/N=C/c2ccccc2Br)nc2ccccc12	WT yeast gro inh 70.1
CCC(O)CNC(=O)NC(=C(Cl)Cl)c1ccc(C)c(F)c1 (configuration not stated)	none
O=C(O)c1ccc2c(=O)n(-c3ccccc3F)c(=S)[nH]c2c1	none (no result: Yeast life ext, BB579 growth dn)
O=C(CSc1nnc(-c2ccncc2)n1-c1ccccc1)Nc1ccc(C(=O)O)cc1	none (no result: Yeast life ext, BB579 growth dn)
COCc1cc(=O)[nH]c(SCCS(=O)(=O)c2ccc(Cl)cc2Cl)n1	none (no result: Yeast life ext, BB579 growth dn, RAM network inh, WT yeast gro inh)
CCN(CCn1cccn1)Cc1cn[nH]c1-c1cccc2ccccc12	none (no result: Yeast life ext, BB579 growth dn, RAM network inh, WT yeast gro inh)
COCC(C)OC(=O)/C(C#N)=C\c1coc2ccc(C)cc2c1=O (configuration not stated)	BB579 growth dn 63
C=CCn1c(C)cc(C(=O)CSc2nc3ccccc3[nH]2)c1C	none
CN(C)S(=O)(=O)c1ccc(Cl)c(NC(=O)CN2CCN(Cc3ccc4c(c3)OCO4)CC2)c1	none (no result: Yeast life ext, BB579 growth dn, RAM network inh, WT yeast gro inh)
Cc1cccc(C(=O)OCC(=O)NC(C)CCc2ccccc2)c1 (configuration not stated)	RAM network inh 10.2 (no result: Yeast life ext, BB579 growth dn)
CCC(=O)C1=C(O)C(c2cccc(Oc3ccccc3)c2)CCC1=O (configuration not stated)	WT yeast gro inh 63 (no result: Yeast life ext, BB579 growth dn)
O=C(CNC(=O)c1ccc2c(c1)OCCO2)N/N=C/c1cccc(Br)c1	none (no result: Yeast life ext, BB579 growth dn)
CC(=O)n1cc(-c2ccncc2)c2ccccc21	none
O=C(OCC(=O)N1CCOCC1)c1cccc(S(=O)(=O)N2CCCc3ccccc32)c1	none (no result: Yeast life ext, BB579 growth dn, RAM network inh, WT yeast gro inh)
CC1Cc2ccccc2N1C(=O)Cn1c(=O)cc(O)c2ccccc21 (configuration not stated)	WT yeast gro inh 96.8
O=C(Nc1ccccc1N1CCOCC1)c1ccccc1NS(=O)(=O)c1ccc(F)cc1	none
CC(c1ccco1)N(C(=O)c1ccccc1NS(=O)(=O)c1cc([N+](=O)[O-])ccc1Cl)c1ccccn1 (configuration not stated)	Yeast life ext 59, KCC2 mod 5.4
CC(C)(C)C(=O)Nc1ccnc(-c2cccnc2)n1	WT yeast gro inh 73.3
COc1cccc(/C=C/C(=O)OCC(=O)NCc2ccc(Cl)cc2)c1	none (no result: Yeast life ext, BB579 growth dn)
CC(C)(C)C1CCc2[nH]nc(C(=O)O)c2C1 (configuration not stated)	Yeast life ext 62
CCCSc1ccc2nc(-c3ccccc3)cn2c1	WT yeast gro inh 70
CN1CCN(C(=O)c2ccc3c(=O)n(Cc4ccco4)c(=S)[nH]c3c2)CC1	none
COc1cccc(CN(C)c2nc(-c3cccs3)nc3ccccc23)c1	WT yeast gro inh 66
Cc1nn(-c2ccccc2)c(N)c1C1(O)C(=O)Nc2ccccc21 (configuration not stated)	none (no result: Yeast life ext, BB579 growth dn, RAM network inh, WT yeast gro inh)
Cc1ccc2nc(N(CCCN(C)C)C(=O)COc3ccc(Cl)cc3)sc2c1	WT yeast gro inh 91 (no result: Yeast life ext, BB579 growth dn)
Cc1ccc(C(=O)Nc2ccc(C)c(S(=O)(=O)Nc3ccccc3Cl)c2)s1	WT yeast gro inh 70.0
Cc1cccc(NC(=O)N2CCC(NC(=O)c3ccccc3C)CC2)c1	RAM network inh 9.6
CCOc1ccc(NC(=S)C(C#N)=C2N(C)c3ccccc3N2C)cc1	none (no result: Yeast life ext, BB579 growth dn)
Cc1ccccc1OCCC(=O)OCC(=O)Nc1cc(S(=O)(=O)N2CCOCC2)ccc1Cl	none (no result: Yeast life ext, BB579 growth dn)
CCc1ccc(NC(=O)c2cc3c(C)nc4ccccc4c3o2)cc1	WT yeast gro inh 63 (no result: Yeast life ext, BB579 growth dn)

Screens from PubChem.
